# Compound activity from PubChem.
# In the library only some 2.3% were active in any assay of this set; here they are far more common.
# TRPC6 act: mouse TRPC6 channel activators, primary screen, cell-based, HEK293, membrane potential dye; Short transient receptor potential channel 6 (Mus musculus), Q61143; HEK293-TRPC6 membrane potential dye fluorescence; stronger effect = higher value; B-score at 10 µM; hit rate 0.13% among 310,000;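 active means B-score of the integrated fluorescence ratio above library mean plus 3 SD, and starting fluorescence ratio within library mean plus 5 SD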;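 further: higher score means more depolarization so channel activation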
# TRPC4 inh: inhibitors of mouse TRPC4 channel, primary screen, Fluo4 calcium, HEK293 TRPC4beta/mu-opioid cells; Short transient receptor potential channel 4 (Mus musculus), Q9QUQ5; DAMGO-evoked Fluo4 calcium flux; stronger effect = lower value; B-score at 10 µM; hit rate 0.39% among 300,000;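 active means B-score over 3 SD under the library average, no early fluorescence shift, positive overall ratio signal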
# Target sequence (Q9QUQ5 whole entry, looked up): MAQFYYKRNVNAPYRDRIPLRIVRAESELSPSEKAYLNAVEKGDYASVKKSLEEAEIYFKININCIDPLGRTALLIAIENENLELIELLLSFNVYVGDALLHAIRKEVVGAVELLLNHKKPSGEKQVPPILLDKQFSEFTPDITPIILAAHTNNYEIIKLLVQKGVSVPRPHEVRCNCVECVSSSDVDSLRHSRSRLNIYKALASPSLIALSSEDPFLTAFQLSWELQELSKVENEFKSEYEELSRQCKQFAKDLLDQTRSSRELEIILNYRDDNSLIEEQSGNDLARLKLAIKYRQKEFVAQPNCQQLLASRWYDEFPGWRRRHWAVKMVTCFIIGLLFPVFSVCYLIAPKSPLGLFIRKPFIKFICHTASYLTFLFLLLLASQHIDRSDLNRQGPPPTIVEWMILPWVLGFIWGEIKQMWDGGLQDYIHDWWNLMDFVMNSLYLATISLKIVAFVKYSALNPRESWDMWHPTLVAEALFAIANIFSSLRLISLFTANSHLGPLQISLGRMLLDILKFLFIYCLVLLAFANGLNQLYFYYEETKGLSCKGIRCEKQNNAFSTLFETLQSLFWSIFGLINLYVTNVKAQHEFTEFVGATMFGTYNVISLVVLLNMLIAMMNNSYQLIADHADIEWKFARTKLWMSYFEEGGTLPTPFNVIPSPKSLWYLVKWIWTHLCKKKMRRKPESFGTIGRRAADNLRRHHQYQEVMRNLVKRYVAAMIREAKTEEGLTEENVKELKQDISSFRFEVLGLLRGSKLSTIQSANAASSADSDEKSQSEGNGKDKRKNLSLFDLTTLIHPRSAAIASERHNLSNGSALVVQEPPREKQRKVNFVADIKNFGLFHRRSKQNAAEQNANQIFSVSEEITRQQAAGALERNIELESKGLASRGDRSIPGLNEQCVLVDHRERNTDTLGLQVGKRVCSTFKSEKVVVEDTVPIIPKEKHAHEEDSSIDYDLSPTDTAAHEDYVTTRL
#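 Assay system – HEK293 line stably carrying TRPC4beta and mu-opioid receptor · Doses – single dose · Detection – Fluo4 calcium-dye fluorescence, kinetic read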
# TRPC4 PAM: positive allosteric modulators of TRPC4, primary screen, cell-based, mouse TRPC4beta, HEK293 mu-opioid, Fluo-4 calcium; Short transient receptor potential channel 4 (Mus musculus), Q9QUQ5; DAMGO EC20, Fluo-4 Ca2+ flux; stronger effect = higher value; B-score at 10 µM; hit rate 0.42% among 310,000;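 active means B-score of calcium response area above 5 SD of library B-scores, with initial fluorescence ratio within 5 SD of library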;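 further: B-score of integrated fluorescence ratio over time as area under calcium response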
# TRPC4 agonist: activators of mouse TRPC4 channel, primary screen, Fluo4 calcium, HEK293 TRPC4beta/mu-opioid cells; Fluo4 calcium fluorescence; stronger effect = higher value; Short transient receptor potential channel 4 (Mus musculus), Q9QUQ5; hit rate 0.49% among 310,000; B-score at 10 µM;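 active means B-score above 5 SD of library B-scores, and initial fluorescence ratio not above library mean plus 5 SD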;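 further: positive B-score marks a calcium rise read as TRPC4 activation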
#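 Assay system – TRPC4beta and mu-opioid receptor HEK293 stable cells · Measured by – Fluo4 fluorescence, kinetic · Schedule – dye loading 45 min room temperature, 110 s kinetic read · Read-out – B-scored integrated calcium fluorescence ratio · Controls – buffer and maximal DAMGO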
# TRPC6 inhibitor: mouse TRPC6 channel inhibitors, primary screen, cell-based, HEK293, membrane potential dye; Short transient receptor potential channel 6 (Mus musculus), Q61143; ACh-evoked depolarization; stronger effect = lower value; B-score at 10 µM; hit rate 1.1% among 310,000;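 active means B-score under library mean minus 3 SD, initial fluorescence not abnormally high, positive integrated signal ratio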;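 further: B-score derived from integrated fluorescence ratio over the kinetic read; more negative B-score means stronger inhibition of depolarization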
# TRPC4 sel inh 2: second check of whether TRPC6 inhibitors also affect mouse TRPC4; inhibition, % at 10 µM; HEK293 TRPC4/MOR, membrane potential dye fluorescence; channel activated by saturating DAMGO dose; shares compounds with TRPC6 inhibitor; hit rate 42% among 920;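 active means compounds whose fluorescence signal differed from control wells by over 3 SD, either direction, in both duplicate plates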
# TRPC4 spec: mouse TRPC4 modulation by TRPC6 hits, confirmation, selectivity assay for TRPC6 inhibitor project, cell-based, HEK293 TRPC4/mu-opioid, membrane potential dye | shares compounds with TRPC6 inhibitor | membrane potential fluorescence | activity change, negative = inhibition, % at 10 µM | hit rate 61% among 920 | AID 2777, 2010;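 active means rise or fall in signal beyond 3 SD of buffer-only wells in both replicate plates, either sign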;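 further: integrated kinetic ratio of fluorescence range over baseline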
# HEK293 MPD ctr 2-1: nonspecific membrane potential effects, parental HEK293, confirmation, counter-screen for TRPC6 inhibitor project, cell-based, second counter screen; signal change vs control, % at 10 µM; hit rate 31% among 920; AID 2779, 2010; shares compounds with TRPC6 inhibitor; parental HEK293 membrane potential dye fluorescence; maximal acetylcholine challenge after compound addition;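 active means membrane potential signal moving either way by over 3 SD of the maximum-effect control, in both duplicate plates, meaning non-specific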
# HEK293 MPD ctr-1: membrane potential modulation in parental HEK293, confirmation, counter-screen for TRPC6 inhibitor project, cell-based | AID 2780, 2010 | shares compounds with TRPC6 inhibitor | hit rate 60% among 920 | membrane potential signal change, % at 10 µM | parental HEK293 membrane potential dye fluorescence;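 active means membrane potential signal shifting up or down by more than 3 SD of buffer-only wells, on both duplicate plates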
# HEK293 MPD ctr-2: parental HEK293 membrane potential modulation, confirmation, counter-screen for TRPC6 modulator project, cell-based. membrane potential signal change, % at 10 µM. shares compounds with TRPC6 inhibitor. hit rate 51% among 2,400. membrane potential dye fluorescence;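 active means membrane potential signal moves up or down beyond 5 SD from buffer-only wells, on both duplicate plates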
# HEK293 MPD ctr 2-2: parental HEK293 nonspecific activity of TRPC6 modulators, second screen. hit rate 14% among 2,400. inhibition, % at 10 µM. shares compounds with TRPC6 inhibitor. membrane potential dye fluorescence; after compound, maximal acetylcholine stimulation;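 active means membrane potential signal drops by more than 5 SD from the mean control signal, in both duplicate plates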;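 further: plate controls were acetylcholine ECmax control wells for no effect and buffer only wells for full effect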
# TRPC4/MOR mod: TRPC4 modulation by TRPC6 hit compounds, confirmation, selectivity assay for TRPC6 modulator project, cell-based, HEK293 TRPC4/mu-opioid, membrane potential dye, mouse; shares compounds with TRPC6 inhibitor; hit rate 69% among 2,400; membrane potential fluorescence; percent change from control (negative = decrease, positive = increase), % at 10 µM;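 active means membrane potential signal moved up or down beyond 5 SD of buffer control wells, in both duplicate plates, actives on both sides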;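 further: plate controls were assay buffer wells for no effect and DAMGO maximal-effect wells for full effect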
# TRPC4 ctr inh 2: second selectivity test of TRPC6 modulators against mouse TRPC4 | HEK293 TRPC4/mu-opioid, membrane potential dye fluorescence; stimulated with maximal-effect DAMGO | inhibition, % at 10 µM | hit rate 55% among 2,400 | shares compounds with TRPC6 inhibitor;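 active means drop in membrane potential signal beyond 5 SD of the control wells in both duplicate plates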;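 further: TRPC4 counter screen for TRPC6 hits run under conditions tuned for TRPC6 not TRPC4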
# TRPC6 inh conf: mouse TRPC6 channel inhibitors, confirmation, HEK293 cells, membrane potential dye, duplicate; AID 488960, 2010; ACh-evoked depolarization; inhibition, % at 10 µM; shares compounds with TRPC6 inhibitor; hit rate 43% among 3,300;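 active means fluorescence ratio falls more than 5 SD below the full-stimulation control mean, in both duplicate runs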;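 further: integrated fluorescence ratio of peak minus minimum over baseline after agonist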
# TRPC6 act conf: mouse TRPC6 channel activators, confirmation, HEK293 cells, membrane potential dye, duplicate | shares compounds with TRPC6 inhibitor | HEK293-TRPC6 membrane potential dye fluorescence, FDSS | activation, % at 10 µM | hit rate 11% among 2,800;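 active means ratio signal rise beyond 5 SD above unstimulated control wells' mean, seen in both duplicate runs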;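 further: plate controls were buffer EC0 wells for no effect and acetylcholine ECmax response for full effect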
# Active calls of the source: *; i = inactive; nt = no result shown.
SMILES,TRPC6 act,TRPC4 inh,TRPC4 PAM,TRPC4 agonist,TRPC6 inhibitor,HEK293 MPD ctr-2,HEK293 MPD ctr 2-2,TRPC4/MOR mod,TRPC4 ctr inh 2,TRPC6 inh conf,TRPC6 act conf,others
C(=N\Nc1nc(N2CCCCC2)nc(N2CCCCC2)n1)/c1c[nH]c2ccccc12,i,i,i,i,-7.9*,-56%*,i,-15%*,42%*,58%*,i,
c1ccc(Cn2nnc3cnccc32)cc1,i,-5*,i,i,-8.1*,nt,nt,nt,nt,i,i,TRPC4 sel inh 2=i;TRPC4 spec=i;HEK293 MPD ctr 2-1=i;HEK293 MPD ctr-1=i
CN(C)c1cc(NC(=O)CNC(C)(C)C)c2ccccc2n1,i,i,i,i,-9.2*,-192%*,i,-36%*,50%*,i,i,
CC(=O)Oc1cc2c3c(c1)/C(=C1/SC(=S)NC1=O)C(=O)N3C(C)(C)C=C2C,i,i,i,i,-5.7*,-112%*,i,-28%*,83%*,58%*,i,
COc1cccc(CNC(=O)COc2ccc(C(=O)c3ccccc3)cc2)c1,i,i,i,i,i,nt,nt,nt,nt,nt,nt,
COc1nc(NCCc2ccc(OC)c(OC)c2)nc(Nc2ccccc2)n1,i,i,i,i,i,nt,nt,nt,nt,nt,nt,
CCOC(=O)c1c(NC(=O)c2cccc(N3C(=O)CCC3=O)c2)sc2c1CCN(CC)C2,i,i,i,i,-6.3*,i,i,i,28%*,i,i,
COc1ccc(S(=O)(=O)N2CCN(c3ccc4nnc(-c5ccc(F)cc5)n4n3)CC2)cc1,i,i,i,i,-6.8*,nt,nt,nt,nt,i,i,TRPC4 sel inh 2=i;TRPC4 spec=i;HEK293 MPD ctr 2-1=i;HEK293 MPD ctr-1=i
COc1ccc(CNCC(O)COc2ccc(C(C)(C)c3ccccc3)cc2)cc1 (stereo unspecified),i,i,i,i,i,nt,nt,nt,nt,nt,nt,
COc1ccc(-c2nc(CS(=O)CC(=O)NC3CCC(C)CC3)c(C)o2)cc1OC (stereo unspecified),i,i,i,i,-6.2*,i,i,13%*,29%*,71%*,nt,
Cc1cc(N2CCN(C)CC2)nc2ccc(NC(=O)c3ccccc3F)cc12,i,i,i,i,i,nt,nt,nt,nt,nt,nt,
CN(C)CCCN(C(=O)c1ccco1)c1nc(-c2ccc(Cl)cc2)cs1,i,-6*,i,i,-7.3*,nt,nt,nt,nt,i,i,TRPC4 sel inh 2=12%*;TRPC4 spec=i;HEK293 MPD ctr 2-1=i;HEK293 MPD ctr-1=-152%*
N#Cc1cc(Sc2ccccn2)c([N+](=O)[O-])cc1C#N,i,i,i,i,-8.3*,nt,nt,nt,nt,75%*,i,TRPC4 sel inh 2=i;TRPC4 spec=-21%*;HEK293 MPD ctr 2-1=-78%*;HEK293 MPD ctr-1=-320%*
O=C(COC(=O)c1cccc(S(=O)(=O)N2CCOCC2)c1)NCCc1ccccc1,i,i,i,i,i,nt,nt,nt,nt,nt,nt,
Nc1c2c(nc3ccn(Cc4ccccc4)c(=O)c13)CCC2,i,i,i,i,-7.5*,nt,nt,nt,nt,73%*,i,TRPC4 sel inh 2=72%*;TRPC4 spec=-22%*;HEK293 MPD ctr 2-1=-10%*;HEK293 MPD ctr-1=-353%*
CN(C)CCCN(C(=O)c1ccco1)c1nc2c(F)cccc2s1,i,i,i,i,-9.8*,nt,nt,nt,nt,107%*,i,TRPC4 sel inh 2=18%*;TRPC4 spec=-32%*;HEK293 MPD ctr 2-1=26%*;HEK293 MPD ctr-1=-300%*
OC(CNCC1CCCO1)Cn1c2ccc(Cl)cc2c2cc(Cl)ccc21 (stereo unspecified),i,i,i,i,i,nt,nt,nt,nt,nt,nt,
CNc1ccc(C(=O)N2CCN(S(=O)(=O)c3ccc4c(c3)OCCCO4)CC2)cc1[N+](=O)[O-],i,i,i,i,i,nt,nt,nt,nt,nt,nt,
Cc1ccccc1-n1nc2c(c1NC(=O)c1ccc3c(c1)OCO3)CS(=O)(=O)C2,i,i,i,i,i,nt,nt,nt,nt,nt,nt,
COc1ccc(NC(=O)C2CCCN(CCCc3ccccc3)C2)cc1OCC(C)C (stereo unspecified),i,i,i,i,-7.3*,nt,nt,nt,nt,i,i,TRPC4 sel inh 2=76%*;TRPC4 spec=i;HEK293 MPD ctr 2-1=226%*;HEK293 MPD ctr-1=i
CCC(C)(C)n1nnnc1C(c1cc2cc3c(cc2[nH]c1=O)OCO3)N1CCCCC1 (stereo unspecified),i,i,i,i,-5.9*,i,i,i,i,i,nt,
O=C(Nc1ccc(Cl)c([N+](=O)[O-])c1)C(Sc1ccccc1)c1ccccc1 (stereo unspecified),i,i,i,i,i,nt,nt,nt,nt,nt,nt,
O=C1CC(O)(C(F)F)Oc2ccc3ccccc3c21 (stereo unspecified),i,i,i,i,i,nt,nt,nt,nt,nt,nt,
O=C(NCC1CCCN1S(=O)(=O)c1ccccc1)C(=O)NC1CC1 (stereo unspecified),i,i,i,i,i,nt,nt,nt,nt,nt,nt,
O=C(Nc1ccc([N+](=O)[O-])cn1)C1CC1,i,i,i,i,i,nt,nt,nt,nt,nt,nt,
